Here are results for nine compounds from ChEMBL document CHEMBL1123788, “Synthesis and antitumor activity of tropolone derivatives. 5” (J Med Chem, 1987).

Values after ≈ are worked out from the molar mass of the structure shown. Active and inactive are the calls of the source. The rule behind the calls is not given here.

Assay [1] relates to P388. The experiment in a line: In vivo antitumor activity against leukemia P388 in mice at 400 mg/kg dosage administered intraperitoneally once a day for 1 and 5 days; compound is inactive. In kind it is functional, organism-based. The arrangement: dose 400 mg/kg. As to conditions: Mus musculus. In short, it runs like this:
(§1)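 Mice bearing P388 leukemia were given the compound intraperitoneally once daily for 1 and 5 days, at doses of 0.6 to 400 mg/kg; single-dose screens were run at 400 mg/kg. Antitumor activity is reported as T/C, %.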

Assay [2] is described as follows: In vitro inhibition of KB cell growth. In kind it is functional, cell-based. The settings on record: Homo sapiens.
Assay [3] concerns P388. In words: In vivo antitumor activity against leukemia P388 in mice at 5 mg/kg dosage administered intraperitoneally once a day for 1 and 5 days. It counts as functional, Mus musculus. The settings on record: route intraperitoneal. In short, it runs like this: as §1
Assay [4] deals with P388. The experiment in a line: In vivo antitumor activity against leukemia P388 in mice at 0.6 mg/kg dosage administered intraperitoneally once a day for 1 and 5 days. In kind it is functional, Mus musculus. The settings on record: route intraperitoneal. In short, it runs like this: as §1
Assay [5] concerns P388. In words: In vivo antitumor activity against leukemia P388 in mice at 2.5 mg/kg dosage administered intraperitoneally once a day for 1 and 5 days. In kind it is functional, Mus musculus. As to conditions: route intraperitoneal. In short, it runs like this:
as §1

The subject of assay [6] is P388. In words: In vivo antitumor activity against leukemia P388 in mice at 50 mg/kg dosage administered intraperitoneally once a day for 1 and 5 days. In kind it is functional, Mus musculus. As to conditions: route intraperitoneal. Put shortly: as §1
For assay [7], the system named is P388. In words: In vivo antitumor activity against leukemia P388 in mice at 100 mg/kg dosage administered intraperitoneally once a day for 1 and 5 days. In kind it is functional, Mus musculus. As to conditions: route intraperitoneal. Put shortly: as §1
The test system of assay [8] is P388. The experiment in a line: In vivo antitumor activity against leukemia P388 in mice at 400 mg/kg dosage administered intraperitoneally once a day for 1 and 5 days. In kind it is functional, Mus musculus. As to conditions: route intraperitoneal. In short, it runs like this:
as §1

The test system of assay [9] is P388. The experiment in a line: In vivo antitumor activity against leukemia P388 in mice at 200 mg/kg dosage administered intraperitoneally once a day for 1 and 5 days. It counts as functional, Mus musculus. The settings on record: route intraperitoneal. In short, it runs like this: as §1

Usually T/C stands for the ratio of treated to control. Usually IC50 stands for the concentration that gives 50% inhibition. A higher IC50 goes with weaker potency in that assay.

With `COc1ccc(C(c2ccc(C(C)C)cc(S)c2=O)c2ccc(C(C)C)cc(S)c2=O)cc1`, the T/C entry in the assay on P388 [1] was “inactive”. In addition, half-maximal inhibition in assay [2] (IC50) required 5.3 µg/mL (≈ 11.1 µM).

On to `CNc1cc(C(C)C)ccc(C(c2ccc(OC)cc2)c2ccc(C(C)C)cc(=O)c2O)c1=O` (centres undefined), for which the T/C entry in the assay on P388 [1] is “inactive”. Besides, the IC50 in assay [2] was 50 µg/mL (≈ 109 µM).

Consider `COc1ccc(C(c2ccc(C(C)C)cc(=O)c2O)c2ccc(C(C)C)cc(=O)c2O)cc1`, for which the figures for the T/C with P388 [3], with P388 [4] and with P388 [5] were 173%, 127% and 134%, respectively. Half-maximal inhibition in assay [2] (IC50) required 0.5 µg/mL (≈ 1.12 µM).

For the compound `C/N=c1\cc(C(C)C)ccc(C(c2ccc(OC)cc2)c2ccc(C(C)C)cc(NC)c2=O)c1O` (centres undefined), in the assay with P388 [1], the T/C entry was “inactive”. Half-maximal inhibition in [2] (IC50) required 100 µg/mL (≈ 212 µM).

Take `CCOC(c1ccc(OC)cc1)c1ccc(C(C)C)cc(=O)c1O` (centres undefined): the T/C was determined as 119% in the assay on P388 [6], 140% in the assay on P388 [7], 140% with P388 [8] and 128% in the assay with P388 [9]. This compound also registered an IC50 in [2] of 0.5 µg/mL (≈ 1.52 µM).

`COc1ccc(C(c2ccc(C(C)C)cc(=O)c2O)c2ccc(C(C)C)cc(OC)c2=O)cc1` (centres undefined): 1.7 µg/mL (≈ 3.69 µM) corresponded to half-maximal inhibition in assay [2] (IC50). The figures for the T/C in the assay with P388 [7], with P388 [8] and in the assay with P388 [9] were 133%, 60% and 148%, respectively.

For the compound `COc1ccc(C(c2ccc(C(C)C)cc(OC)c2=O)c2ccc(C(C)C)cc(OC)c2=O)cc1`, in the assay with P388 [1], the T/C result is “inactive”. Moreover, it took 23.5 µg/mL (≈ 49.5 µM) to reach half-maximal inhibition in [2] (IC50).

As for `COc1ccc(C(c2ccc(C(C)C)cc(=O)c2OC)c2ccc(C(C)C)cc(OC)c2=O)cc1` (centres undefined), in the assay on P388 [1], the T/C result is “inactive”. In [2], this compound came in with an IC50 of 5.4 µg/mL (≈ 11.4 µM).

With `COc1ccc(C(c2ccc(C(C)C)cc(=O)c2OC)c2ccc(C(C)C)cc(=O)c2OC)cc1`, in the assay on P388 [1], the T/C result is “inactive”.
